The subject of data set [1] is Enterococcus faecium. As to the kind of experiment: Antibacterial activity against Enterococcus faecium DSMZ 20477 after 18 to 24 hrs by broth dilution method. Type of data set: functional. Background: Dilution methods test growth across graded concentrations, often in twofold steps.
Data set [2] relates to Staphylococcus aureus. As to the kind of experiment: Antibacterial activity against Staphylococcus aureus CIP 7625 after 18 to 24 hrs by broth dilution method. The data set is classed as functional.
Data set [3] relates to Klebsiella pneumoniae. The data set can be described thus: Antibacterial activity against Klebsiella pneumoniae CIP82.91 after 18 to 24 hrs by broth dilution method. The data set is classed as functional.
In data set [4] the test system is Acinetobacter baumannii. As to the kind of experiment: Antibacterial activity against Acinetobacter baumannii ATCC 19606 after 18 to 24 hrs by broth dilution method. Type of data set: functional. Particulars: ATCC 19606 = CIP 70.34 = JCM 6841.
Data set [5] relates to Pseudomonas aeruginosa. The data set can be described thus: Antibacterial activity against Pseudomonas aeruginosa CIP100720 after 18 to 24 hrs by broth dilution method. The data set is classed as functional.
In data set [6] the test system is Klebsiella aerogenes. The data set can be described thus: Antibacterial activity against Enterobacter aerogenes ATCC 13048 after 18 to 24 hrs by broth dilution method. The data set is classed as functional.
Data set [7] concerns Escherichia coli. As to the kind of experiment: Antibacterial activity against Escherichia coli CIP54.8 after 18 to 24 hrs by broth dilution method. The data set is classed as functional.
Data set [8] has as its system Staphylococcus aureus. The data set can be described thus: Antibacterial activity against Staphylococcus aureus SA1199 after 18 to 24 hrs by broth dilution method. Type of data set: functional.
The subject of data set [9] is Staphylococcus aureus. The data set can be described thus: Antibacterial activity against Staphylococcus aureus SA1199B over-expressing NorA after 18 to 24 hrs by broth dilution method. The data set is classed as functional.
Data set [10] relates to HepG2. The data set can be described thus: Cytotoxicity against human HepG2 cells assessed as reduction in cell viability after 24 hrs by WST1 assay. Particulars: hepg2, 24 h. The data set is classed as cell-based. The essentials: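 Human hepatocyte HepG2 cultures were exposed to test material. IC50 was taken as the concentration giving a 50% decrease in cell respiration relative to the untreated control culture.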

The source of these data is ChEMBL document CHEMBL4184285, “Antibacterial activities of mono-, di- and tri-substituted triphenylamine-based phosphonium ionic liquids” (Bioorg Med Chem Lett, 2018).

Some results are limits rather than exact numbers.

As a reminder, the MIC is the smallest concentration in the dilution series that meets the test's criterion for growth inhibition. Read a low MIC as inhibition by little substance.

For the compound `CCCCCC[P+](CCCCCC)(CCCCCC)CCCCCCCCCCOCc1ccc(N(c2ccccc2)c2ccccc2)cc1.[Br-]`, the MIC was 8 µg/mL in data set [1]; 2 µg/mL in [2]; 32 µg/mL in data set [3]; 16 µg/mL in data set [4]; 64 µg/mL in [5]; above 64 µg/mL in data set [6]. For the same compound, the MIC stood at 32 µg/mL in [7], 1 µg/mL in [8] and 2 µg/mL in [9].
In the case of `CCCCCCCC[P+](CCCCCCCC)(CCCCCCCC)CCCCCCOCc1ccc(N(c2ccccc2)c2ccccc2)cc1.[Cl-]`, the MIC in data set [1] is 16 µg/mL; in data set [2], 8 µg/mL; in data set [3], above 64 µg/mL; in data set [4], above 64 µg/mL; in [5], above 64 µg/mL; in [6], above 64 µg/mL. For the same compound, the MIC in data set [7] is above 64 µg/mL; in data set [8], 8 µg/mL; in [9] it was 8 µg/mL.
Turning to `CCCCCC[P+](CCCCCC)(CCCCCC)CCCCCCOCc1ccc(N(c2ccc(COCCCCCC[P+](CCCCCC)(CCCCCC)CCCCCC)cc2)c2ccc(COCCCCCC[P+](CCCCCC)(CCCCCC)CCCCCC)cc2)cc1.[Cl-].[Cl-].[Cl-]`, the MIC in [1] is 4 µg/mL; in [2], 2 µg/mL; in data set [3], 16 µg/mL; in data set [4] it was 16 µg/mL; in data set [5] it was above 64 µg/mL; in data set [6] it was 64 µg/mL. Besides, the MIC in [7] came to 32 µg/mL; in [8], 2 µg/mL; in data set [9], 2 µg/mL. Also, in data set [10], the Activity stood at 4.28%.
Regarding `CCCCCC[P+](CCCCCC)(CCCCCC)CCCCCCOCc1ccc(N(c2ccccc2)c2ccccc2)cc1.[Br-]`, the MIC is 4 µg/mL in data set [1]; 2 µg/mL in data set [2]; 64 µg/mL in data set [3]; 64 µg/mL in data set [4]; 64 µg/mL in data set [5]; above 64 µg/mL in data set [6]. Further, the results for the MIC in [7], in data set [8] and in [9] were above 64 µg/mL, 2 µg/mL and 2 µg/mL, respectively.
As to `CCCCCC[P+](CCCCCC)(CCCCCC)CCCCCCOCc1ccc(N(c2ccccc2)c2ccc(COCCCCCC[P+](CCCCCC)(CCCCCC)CCCCCC)cc2)cc1.[Cl-].[Cl-]`, the MIC in data set [1] was 2 µg/mL; in [2], 2 µg/mL; in data set [3] it was 16 µg/mL; in [4] it was 16 µg/mL; in [5] it was 64 µg/mL; in [6] it was above 64 µg/mL. The MIC in data set [7] came out at 32 µg/mL; in [8], 2 µg/mL; in [9], 2 µg/mL. In addition, the Activity in data set [10] amounted to 4.16%.
Regarding `CCCCCC[P+](CCCCCC)(CCCCCC)CCCCCCOCc1ccc(N(c2ccccc2)c2ccccc2)cc1.[Cl-]`, the MIC in data set [1] was 4 µg/mL; in [2], 2 µg/mL; in [3] it was above 64 µg/mL; in data set [4] it was above 64 µg/mL; in data set [5], 16 µg/mL; in [6] it was above 64 µg/mL. Also, the MIC in [7] was above 64 µg/mL; in [8], 2 µg/mL; in data set [9], 2 µg/mL. Moreover, the Activity in [10] amounted to 0.09%.
Take `CCCC[P+](CCCC)(CCCC)CCCCCCOCc1ccc(N(c2ccccc2)c2ccccc2)cc1.[Cl-]`: the MIC in [1] worked out at 1 µg/mL; in data set [2], 1 µg/mL; in [3] it was 16 µg/mL; in data set [4] it was 16 µg/mL; in data set [5], 32 µg/mL; in [6] it was 16 µg/mL. Also, the MIC in [7] stood at 16 µg/mL; in [8], 0.5 µg/mL; in data set [9], 0.5 µg/mL.
